One assay relates to HT-29. Kind of assay: MTT growth inhibition, HT-29 colon adenocarcinoma cells. Format: cell-based, human. As to conditions: Homo sapiens, HT-29, 72 h, read-out: GI50 HT-29. In outline: (§1)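 Cells seeded at 8 × 10^3 per well in 96-well plates and held 18 h at 37 °C, 5% CO2. Medium then replaced with test compound in complete medium at various concentrations for 72 h continuous exposure. Viability read by MTT. GI50 is the concentration giving 50% proliferation inhibition, from dose–response curves; mean ± SE of ≥3 independent experiments. Media: leukemia lines in RPMI-1640; solid-tumour lines in DMEM with penicillin G 115 U mL−1, streptomycin and 10% FBS.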

Another assay relates to ARO. Kind of assay: MTT growth inhibition, ARO anaplastic thyroid cells. Format: cell-based, human. The note with it: Homo sapiens, Thyroid cell, 72 h, read-out: GI50 ARO. In outline: as §1
A further assay concerns Hep G2. Kind of assay: MTT growth inhibition, HepG2 hepatoma cells. As to conditions: Homo sapiens, HepG2, 72 h, read-out: GI50 Hep G2. The format is cell-based, human. In outline:
as §1

A further assay deals with IGROV. Kind of assay: MTT growth inhibition, IGROV ovarian cancer cells. The format is cell-based, human. The note with it: Homo sapiens, IGROV, 72 h, read-out: GI50 IGROV. In outline: as §1
Another assay has as its system MCF-7. Kind of assay: MTT growth inhibition, MCF-7 breast adenocarcinoma cells. Format: cell-based, human. The note with it: Homo sapiens, MCF7, 72 h, read-out: GI50 MCF-7. In outline: as §1
Another assay deals with HeLa. Kind of assay: MTT growth inhibition, HeLa cervix carcinoma cells. The format is cell-based, human. As to conditions: Homo sapiens, HeLa, 72 h, read-out: GI50 HeLa. In outline: as §1
The test system of the next assay is HL-60. Kind of assay: MTT growth inhibition, HL-60 promyelocytic leukemia cells. Format: cell-based, human. The note with it: Homo sapiens, HL-60, 72 h, read-out: GI50 HL-60. In outline:
as §1

The next assay relates to ML2. Kind of assay: MTT growth inhibition, ML-2 myeloid leukemia cells. The note with it: Homo sapiens, ML-2, 72 h, read-out: GI50 ML2. Format: cell-based, human. In outline: as §1
For a further assay, the system named is K562. Kind of assay: MTT growth inhibition, K562 chronic myelogenous leukemia cells. Format: cell-based, human. The note with it: Homo sapiens, K562, 72 h, read-out: GI50 K562. In outline:
as §1

The next assay concerns RS 4;11. Kind of assay: MTT growth inhibition, RS 4. The format is cell-based, human. As to conditions: Homo sapiens, RS4-11, 72 h, read-out: GI50 RS 4;11. In outline: as §1
A further assay deals with Jurkat. Kind of assay: MTT growth inhibition, Jurkat T-leukemia cells. The format is cell-based, human. The note with it: Homo sapiens, Jurkat, 72 h, read-out: GI50 Jurkat. In outline:
as §1

In another assay the test system is Bovine brain tubulin. Kind of assay: Inhibition of tubulin polymerization. Format: biochemical. As to conditions: read-out: Tubulin Assembly IC50; tubulin 10 μM; 20 min incubation; ± SD.
Assay [1] has as its system Bovine brain tubulin (colchicine site). Kind of assay: Inhibition of [3H]colchicine binding to tubulin. As to conditions: tubulin 1 μM, [3H]colchicine 5 μM; for Colchicine Binding Inhibition [%], 5 μM: compound 5 μM.
The subject of the next assay is solid tumor cells. Kind of assay: MTT growth inhibition, solid tumor cell lines. The format is cell-based. As to conditions: Homo sapiens, 72 h, read-out: GI50, solid tumor cells. In outline:
as §1

In the next assay the test system is leukemia cells. Kind of assay: MTT growth inhibition, leukemia cell lines. The note with it: Homo sapiens, 72 h, read-out: GI50, leukemia cells. Format: cell-based, human. In outline:
as §1

In assay [2] the test system is Jurkat cells. Kind of assay: Flow cytometric cell-cycle analysis. As to conditions: for effect on cell-cycle progression (G2/M arrest, in words): 24 h treatment. Format: cell-based, human. In outline: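 Jurkat cells in exponential growth, 5 × 10^5 per sample, exposed to test compound at various concentrations for 24 h. Cells fixed in ice-cold 70% ethanol, treated with lysis buffer containing RNase A and 0.1% Triton X-100, then stained with PI. DNA content measured by flow cytometry and phases assigned from DNA histograms. Mean ± SEM of two independent experiments.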
In general terms: In flow cytometry, cells or beads pass a laser one at a time.

Assay [3] deals with Jurkat cells. Kind of assay: Annexin V-FITC/PI apoptosis assay. Format: cell-based, human. As to conditions: 24 h treatment. In outline:
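Jurkat cells exposed to test compound at various concentrations for 24 or 48 h, then harvested. Co-labelled with annexin V–FITC and PI and analysed by flow cytometry (excitation 488 nm; emission 525 and 585 nm). Reported as mean percentage of annexin-V-positive cells ± SEM, three independent experiments.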

The subject of assay [4] is Jurkat cells. Kind of assay: Mitochondrial membrane potential. Format: cell-based, human. As to conditions: 0.5 and 0.1 μM, 24 and 48 h. In outline: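 After treatment, Jurkat cells were pelleted and resuspended in HBSS containing JC-1, then kept 10 min at 37 °C. They were spun again, taken up in HBSS and read by flow cytometry. Polarised mitochondria give red JC-1 aggregates (590 nm); depolarisation gives green monomers (530 nm).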

The test system of assay [5] is Jurkat cells. Kind of assay: Mitochondrial ROS production. The format is cell-based, human. The note with it: 24 and 48 h. In outline: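 Jurkat cells treated with test compound for 24 or 48 h, pelleted, then loaded in HBSS with hydroethidine (HE) or H2-DCFDA for 30 min at 37 °C. Cells re-pelleted into HBSS and read by flow cytometry: 488 nm excitation, emission 585 nm (HE) and 530 nm (DCF). Fluorescence intensity given as % of untreated control; mean ± SEM, three independent experiments.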

For assay [6], the system named is caspase-3 in Jurkat cells. Kind of assay: Caspase-3 activation by flow cytometry. The format is cell-based, human. The note with it: time- and concentration-dependent.
The test system of another assay is Bcl-2 in Jurkat cells. Kind of assay: Flow cytometric analysis of Bcl-2 expression. The format is cell-based, human. As to conditions: 24 and 48 h, flow cytometry. In outline:
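Jurkat cells incubated with test compound for 24 and 48 h, then pelleted and permeabilised with a Fix&Perm kit. Labelled with FITC-conjugated anti-Bcl-2 monoclonal antibody, washed and analysed by flow cytometry. Mean ± SEM of two independent experiments.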

As a reminder, the GI50 is the concentration giving 50% growth inhibition. One may read the IC50 as the concentration that gives 50% inhibition. Consider `CCOC(=O)CCn1ccc2c3c(=O)cc(-c4ccccc4)[nH]c3ccc21` [Compound 11, Ethyl 3-(9-oxo-7-phenyl-6H-pyrrolo[3,2-f]quinolin-3(9H)-yl)propanoate], for which the GI50 amounted to 480 ± 80 nM with HT-29; 550 ± 150 nM with ARO; 520 ± 100 nM in the assay on Hep G2; 620 ± 150 nM in the assay with IGROV; 580 ± 180 nM with MCF-7; 450 ± 100 nM in the assay with HeLa. The GI50 in the assay with HL-60 is 2 ± 0.1 nM; with ML2, 5 ± 2 nM; with K562, 190 ± 60 nM; in the assay with RS 4;11, 2 ± 0.4 nM; with Jurkat, 0.5 ± 0.01 nM; in the assay with solid tumor cells, 400 to 1400 nM. For the same compound, the GI50 in the assay on leukemia cells lay in the range of 0.5 to 10 nM. Further, in the assay with Bovine brain tubulin, the IC50 was 750 ± 40 nM. In assay [1] (compound 1 μM), the “Colchicine Binding Inhibition [%], 1 μM” value is 44 ± 6%. Also, the “Colchicine Binding Inhibition [%], 5 μM” value in assay [1] came out at 75 ± 4%. The compound also displayed a G2/M cell population with Jurkat cells [2] (24 h, 0.06 μM, control 9.4 %) of 77%. Also, in the assay with Jurkat cells [2] (24 h, 0.06 μM, control 43 %), the S-phase cells was 20%. In addition, in the assay on Jurkat cells [2] (24 h, 0.06 μM, control 47 %), the G1 cells is 3%. For the same compound, in the assay on Jurkat cells [2], the “effect on cell-cycle progression (G2/M arrest, in words)” value is recorded as “clear G2/M arrest pattern in a concentration-dependent manner”. Moreover, the “induction of apoptotic (annexin-V-positive) cells, in words” value with Jurkat cells [3] is “remarkable induction of apoptotic cells”. For the same compound, in the assay with Jurkat cells [4], the “percentage of cells with low ΔΨmt (JC-1), in words” value was “significant increase in the percentage of cells with low ΔΨmt”. Further, the “ROS production (HE, H2-DCFDA), in words” value in the assay with Jurkat cells [5] is on record as “induced the production of ROS relative to control cells”. The “caspase-3 activation, in words” value in [6] is “activate caspase-3”. Moreover, the “Bcl-2 expression, in words” value in the assay on Bcl-2 in Jurkat cells is reported as “decrease Bcl-2 expression”.
As for `COc1cc(Cn2ccc3c4c(=O)cc(-c5ccccc5)[nH]c4ccc32)cc(OC)c1OC` [Compound 12, 7-Phenyl-3-(3,4,5-trimethoxybenzyl)-3H-pyrrolo[3,2-f]quinolin-9(6H)-one], the GI50 is 450 ± 100 nM in the assay with HT-29; 580 ± 150 nM with ARO; 950 ± 150 nM in the assay on Hep G2; 850 ± 200 nM with IGROV; 1400 ± 500 nM in the assay on MCF-7; 400 ± 50 nM in the assay on HeLa. For the same compound, the GI50 with HL-60 was 2 ± 0.1 nM; with ML2 it was 10 ± 2 nM; in the assay with K562 it was 30 ± 7 nM; in the assay on RS 4;11, 1 ± 0.1 nM; in the assay on Jurkat, 3 ± 0.1 nM; in the assay with solid tumor cells, 400 to 1400 nM. In addition, the concentration for 50% growth inhibition (GI50) in the assay with leukemia cells is 0.5 to 10 nM. The concentration for half-maximal inhibition (IC50) in the assay on Bovine brain tubulin was 1400 ± 200 nM. For the same compound, in [1], the “Colchicine Binding Inhibition [%], 5 μM” value is recorded as 30 ± 4%. Further, the “Colchicine Binding Inhibition [%], 50 μM” value in assay [1] (compound 50 μM) came to 56 ± 2%. Also, in the assay on Jurkat cells [2] (24 h, 0.25 μM, control 9.4 %), the “arrest in G2/M phase (cell population)” value is on record as 65%. For the same compound, the “effect on cell-cycle progression (G2/M arrest, in words)” value with Jurkat cells [2] is “clear G2/M arrest pattern in a concentration-dependent manner”. For the same compound, the “induction of apoptotic (annexin-V-positive) cells, in words” value with Jurkat cells [3] is given as “remarkable induction of apoptotic cells”. The “percentage of cells with low ΔΨmt (JC-1), in words” value with Jurkat cells [4] is “significant increase in the percentage of cells with low ΔΨmt”. For the same compound, the “ROS production (HE, H2-DCFDA), in words” value in the assay with Jurkat cells [5] was “induced the production of ROS relative to control cells”. Besides, the “caspase-3 activation, in words” value in assay [6] was “activate caspase-3”. The “Bcl-2 expression, in words” value in the assay with Bcl-2 in Jurkat cells is “decrease Bcl-2 expression”.
